Measurements published in ChEMBL document CHEMBL4364306, “Structure-activity relationships of thiazole and benzothiazole derivatives as selective cannabinoid CB2 agonists with in vivo anti-inflammatory properties” (Eur J Med Chem, 2019).
pEC50: −log10 of the molar value. Active and inactive are the calls of the source. The rule behind the calls is not given here.

Experiments:
Homo sapiens = species: Homo sapiens; assay: Selectivity index, ratio of Ki for recombinant human CB1R expressed in HEK293 cell membranes to Ki for recombinant human CB2R expressed in HEK293 cell membranes; type: cell-based
Cannabinoid receptor 2 [1] = target: T1, Cannabinoid receptor 2 (Homo sapiens, UniProt P34972); assay: Agonist activity at N-terminal Flag epitope tagged CB2 (unknown origin) expressed in HTLA cells assessed as increase of beta-arrestin recruitment by Tango assay; type: cell-based
In short: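 β-arrestin Tango assay: HTLA cells transfected overnight with GPCR tango constructs, plated at 15,000 cells/well in DMEM with 1% dFBS, recovered ≥6 h. Drugs in Tango buffer (20 mM HEPES, 1x HBSS, pH 7.40) added overnight, full concentration-response (maximum 30 µM). BrightGlo reagent, 20 min room temperature in dark, luminescence read.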

Cannabinoid receptor 2 [2] = target: T1, Cannabinoid receptor 2; assay: Antagonist activity at N-terminal Flag epitope tagged CB2 (unknown origin) expressed in HTLA cells assessed as decrease in CP55940-induced beta-arrestin recruitment pretreated with non-selective cannabinoid receptor agonist CP55940 for 30 mins and measured after 20 mins by Tango assay; type: cell-based
Cannabinoid receptor 1 [3] = target: T2, Cannabinoid receptor 1 (Homo sapiens, UniProt P21554); assay: Agonist activity at N-terminal Flag epitope tagged CB1 (unknown origin) expressed in HTLA cells assessed as increase of beta-arrestin recruitment by Tango assay; type: cell-based
In short: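 HTLA cells transfected overnight with GPCR Tango constructs, plated at 15,000 cells/well in DMEM with 1% dFBS and allowed to recover at least 6 h. Compounds in Tango buffer (20 mM HEPES, 1x HBSS, pH 7.40) added overnight, full concentration-response up to 30 µM against CP-55,940 as reference agonist. BrightGlo reagent added for 20 min at room temperature in the dark, then luminescence read.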

Cannabinoid receptor 1 [4] = target: T2, Cannabinoid receptor 1; assay: Antagonist activity at N-terminal Flag epitope tagged CB1 (unknown origin) expressed in HTLA cells assessed as decrease in CP55940-induced beta-arrestin recruitment pretreated with non-selective cannabinoid receptor agonist CP55940 for 30 mins and measured after 20 mins by Tango assay; type: cell-based
Cannabinoid receptor 2 [5] = target: T1, Cannabinoid receptor 2; assay: Agonist activity at recombinant human CB2R expressed in CHOK1 cells assessed as inhibition of NKH477-stimulated intracellular cAMP levels after 30 mins by chemiluminescent detection based cAMP Hunter assay; type: functional, cell-based
In short: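 CHO-K1 cells overexpressing human CB2R, plated 30,000 cells/well, overnight 37 °C, 5% CO2. Compound dose-responses incubated 30 min at 37 °C with NKH-477 (25 µM) to stimulate adenylate cyclase. Enzyme fragment complementation chemiluminescence read. Normalised to NKH-477 alone as 100%; mean ± SEM of three independent experiments in triplicate.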

Mus musculus [6] = assay: Anti-colitis activity in Swiss albino mouse model of DSS-induced acute colitis assessed as disease activity index at 10 mg/kg, ip administrated for 7 days (reference value: 7.143 +/- 1.29); type: functional
Mus musculus [7] = assay: Anti-colitis activity in Swiss albino mouse model of DSS-induced acute colitis assessed as colon length at 10 mg/kg, ip administrated for 7 days (reference value: 7.314 +/- 0.1143 cm); type: functional
Mus musculus [8] = assay: Anti-colitis activity in Swiss albino mouse model of DSS-induced acute colitis assessed as reduction in DSS-induced ulceration in distal part of colon at 10 mg/kg, ip administrated for 7 days by H and E staining based light microscopic method; type: functional, organism-based
In short: (§1)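 DSS colitis (3% DSS, 7 days) in male Swiss albino mice with daily ip 10 mg/kg in 4% DMSO/2% tween/saline. Distal colon fixed in 10% formol saline 24 h, paraffin-embedded, 4 µm sections, H&E, light microscopy scored for epithelial ulceration/desquamation, mucosal and submucosal infiltration, submucosal oedema, haemorrhage, lymphoid hyperplasia.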

Mus musculus [9] = assay: Anti-colitis activity in Swiss albino mouse model of DSS-induced acute colitis assessed as reduction in DSS-induced desquamation in lining of mucosal epithelium in colon tissue at 10 mg/kg, ip administrated for 7 days by H and E staining based light microscopic method; type: functional, organism-based; in short: as §1
Mus musculus [10] = assay: Anti-colitis activity in Swiss albino mouse model of DSS-induced acute colitis assessed as reduction in DSS-induced oedema in colon at 10 mg/kg, ip administrated for 7 days by H and E staining based light microscopic method; type: functional, organism-based; in short: as §1
Mus musculus [11] = assay: Anti-colitis activity in Swiss albino mouse model of DSS-induced acute colitis assessed as reduction in DSS-induced lymphoid hyperplasia in the sub-musoca in colon at 10 mg/kg, ip administrated for 7 days by H and E staining based light microscopic method; type: functional, organism-based; in short: as §1
Mus musculus [12] = assay: Anti-colitis activity in Swiss albino mouse model of DSS-induced acute colitis assessed as reduction in DSS-induced haemorrhage in colon at 10 mg/kg, ip administrated for 7 days by H and E staining based light microscopic method; type: functional, organism-based; in short: as §1
Mus musculus [13] = assay: Anti-colitis activity in Swiss albino mouse model of DSS-induced acute colitis assessed as reduction in DSS-induced inflammatory cells infiltration in the submucosa in colon at 10 mg/kg, ip administrated for 7 days by H and E staining based light microscopic method; type: functional, organism-based; in short: as §1
Mus musculus [14] = assay: Anti-inflammatory activity in Swiss albino mouse model of DSS-induced acute colitis as TNFalpha level in colon tissue at 10 mg/kg, ip administrated for 7 days by ELISA (reference value: 102.4 +/- 5.043 pg/mg); type: functional
Mus musculus [15] = assay: Anti-inflammatory activity in Swiss albino mouse model of DSS-induced acute colitis as IL1beta level in colon tissue at 10 mg/kg, ip administrated for 7 days by ELISA (reference value: 140.9 +/- 8.551 pg/mg); type: functional
Cannabinoid receptor 1 [16] = target: T2, Cannabinoid receptor 1; assay: Displacement of [3H]CP55940 from recombinant human CB1R expressed in HEK293 cell membranes at 10 uM incubated for 90 mins relative to control
Cannabinoid receptor 2 [17] = target: T1, Cannabinoid receptor 2; assay: Displacement of [3H]CP55940 from recombinant human CB2R expressed in HEK293 cell membranes at 10 uM incubated for 90 mins relative to control

T1 sequence (P34972 whole entry): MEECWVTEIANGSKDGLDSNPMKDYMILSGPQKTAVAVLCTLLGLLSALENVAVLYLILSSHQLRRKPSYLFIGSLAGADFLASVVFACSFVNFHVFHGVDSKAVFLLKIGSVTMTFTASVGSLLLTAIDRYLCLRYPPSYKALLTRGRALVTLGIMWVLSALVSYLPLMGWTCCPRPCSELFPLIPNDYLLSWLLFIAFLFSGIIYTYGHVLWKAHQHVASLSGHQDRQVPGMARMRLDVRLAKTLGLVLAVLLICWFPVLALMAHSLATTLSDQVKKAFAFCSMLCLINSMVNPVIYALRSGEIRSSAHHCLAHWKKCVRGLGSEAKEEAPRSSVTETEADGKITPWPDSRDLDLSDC
T2 sequence (P21554 whole entry): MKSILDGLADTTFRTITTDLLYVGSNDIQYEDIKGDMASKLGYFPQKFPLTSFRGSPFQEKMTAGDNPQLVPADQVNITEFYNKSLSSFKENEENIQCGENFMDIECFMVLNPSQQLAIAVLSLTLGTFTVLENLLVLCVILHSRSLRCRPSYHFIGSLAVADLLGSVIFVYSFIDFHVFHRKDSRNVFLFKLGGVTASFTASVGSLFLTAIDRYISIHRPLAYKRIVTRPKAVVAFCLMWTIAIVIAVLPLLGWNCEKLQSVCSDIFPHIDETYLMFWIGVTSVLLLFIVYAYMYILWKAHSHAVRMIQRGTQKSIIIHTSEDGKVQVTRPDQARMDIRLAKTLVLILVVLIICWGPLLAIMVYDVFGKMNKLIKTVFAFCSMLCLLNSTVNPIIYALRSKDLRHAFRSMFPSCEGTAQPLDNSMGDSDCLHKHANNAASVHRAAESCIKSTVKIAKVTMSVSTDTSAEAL

Structure (SMILES): CCCCCn1/c(=N/C(=O)c2cccc(C(F)(F)F)c2)sc2ccccc21
- Ratio Ki (Homo sapiens): 429
- pEC50 (Cannabinoid receptor 2 [1]): 6.89
- pEC50 (Cannabinoid receptor 2 [2]): < 4.52
- pEC50 (Cannabinoid receptor 1 [3]): < 4.52
- pEC50 (Cannabinoid receptor 1 [4]): < 4.52
- pEC50 (Cannabinoid receptor 2 [5]): 6.51
- Activity_index (Mus musculus [6]): 3.286
- Activity (Mus musculus [7]): 6.729 cm
- Activity (Mus musculus [8]): Active
- Activity (Mus musculus [9]): Active
- Activity (Mus musculus [10]): Active
- Activity (Mus musculus [11]): Active
- Activity (Mus musculus [12]): Active
- Activity (Mus musculus [13]): inactive
- Activity (Mus musculus [14]): 58.71 pg/mg
- Activity (Mus musculus [15]): 102.4 pg/mg
- Activity (Cannabinoid receptor 1 [16]): Active
- Activity (Cannabinoid receptor 2 [17]): Active
